The species named for data set [1] is Homo sapiens. The data set can be described thus: Selectivity ratio of IC50 for human recombinant MAO-A to IC50 for human recombinant MAO-B. In outline:
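Ratio calculated as IC50 (MAO-A) divided by IC50 (MAO-B), from Amplex Red assays with p-tyramine on human recombinant enzymes.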

Data set [2] concerns the target T1, Amine oxidase [flavin-containing] B (Homo sapiens, UniProt P27338).
T1 sequence (P27338 whole entry): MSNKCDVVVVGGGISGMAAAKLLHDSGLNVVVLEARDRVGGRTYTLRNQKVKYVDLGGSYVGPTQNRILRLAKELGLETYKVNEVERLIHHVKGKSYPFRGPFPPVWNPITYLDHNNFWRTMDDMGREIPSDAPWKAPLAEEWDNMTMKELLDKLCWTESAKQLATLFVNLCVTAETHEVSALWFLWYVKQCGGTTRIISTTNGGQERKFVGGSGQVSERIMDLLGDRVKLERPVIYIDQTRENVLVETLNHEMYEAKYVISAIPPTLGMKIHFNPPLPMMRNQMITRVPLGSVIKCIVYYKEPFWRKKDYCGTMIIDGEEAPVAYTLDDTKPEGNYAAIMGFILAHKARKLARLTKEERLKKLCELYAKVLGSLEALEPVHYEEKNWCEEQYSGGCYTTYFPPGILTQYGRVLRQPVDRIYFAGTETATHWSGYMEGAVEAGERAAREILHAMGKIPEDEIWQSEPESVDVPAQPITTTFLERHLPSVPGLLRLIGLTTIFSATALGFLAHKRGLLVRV
The experiment in a line: Inhibition of human recombinant MAO-B expressed in baculovirus infected insect cells assessed as hydrogen peroxide production using p-tyramine as substrate incubated for 30 mins prior to substrate addition measured for 45 mins by Amplex Red monoamine oxidase assay. A digest of the protocol: (§1)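 Human recombinant enzyme in 50 mM sodium phosphate pH 7.4. Test compound in DMSO preincubated with enzyme for 30 min at room temperature. Reaction started with p-tyramine (final 150 µM) plus Amplex Red/HRP and kept in the dark. Resorufin fluorescence (ex 544, em 590 nm) read over 45 min. IC50 values from three experiments.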

Data set [3] concerns the target T2, Amine oxidase [flavin-containing] A (Homo sapiens, UniProt P21397).
T2 sequence (P21397 whole entry): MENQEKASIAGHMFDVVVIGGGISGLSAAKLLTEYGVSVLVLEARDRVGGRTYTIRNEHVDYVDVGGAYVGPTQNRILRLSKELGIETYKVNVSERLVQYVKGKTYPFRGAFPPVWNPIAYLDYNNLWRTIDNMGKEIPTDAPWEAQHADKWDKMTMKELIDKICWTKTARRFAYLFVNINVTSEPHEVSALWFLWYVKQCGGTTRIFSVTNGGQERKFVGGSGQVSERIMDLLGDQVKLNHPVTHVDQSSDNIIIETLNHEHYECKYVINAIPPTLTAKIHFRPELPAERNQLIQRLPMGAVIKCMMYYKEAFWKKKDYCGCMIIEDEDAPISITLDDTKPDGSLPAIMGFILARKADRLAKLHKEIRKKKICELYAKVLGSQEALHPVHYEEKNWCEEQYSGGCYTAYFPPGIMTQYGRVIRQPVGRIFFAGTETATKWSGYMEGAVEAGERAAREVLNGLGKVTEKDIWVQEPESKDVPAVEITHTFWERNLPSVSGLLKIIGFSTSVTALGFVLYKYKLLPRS
The experiment in a line: Inhibition of human recombinant MAO-A expressed in baculovirus infected insect cells assessed as hydrogen peroxide production using p-tyramine as substrate incubated for 30 mins prior to substrate addition measured for 45 mins by Amplex Red monoamine oxidase assay. A digest of the protocol:
as §1

Data set [4] is described as follows: Lipophilicity, log D of the compound at pH 7.4 by HPLC analysis. The class given is physicochemical. To be noted: buffer. A digest of the protocol:
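Retention-based HPLC on a C18 column at 40 °C and 0.8 mL/min. Linear gradient with 10 mM ammonium acetate. UV read at 254 nm. Atenolol, metoprolol, diltiazem, labetalol and triphenylene used as references. Compounds injected from DMSO solutions (0.5 mg/mL) in duplicate.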

Data set [5] addresses T1, Amine oxidase [flavin-containing] B. The data set can be described thus: Reversible inhibition of human MAO-B using p-tyramine as substrate at IC80 incubated for 1 hr prior to increasing substrate concentration measured for 5 hrs by fluorescence analysis. In outline: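 Human MAO-B preincubated 1 h with inhibitor at about its IC80. Reaction started with p-tyramine (10 µM). After 22 min, substrate raised to a final 1 mM. Recovery of activity followed by fluorescence over 5 h.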

What is called IC50 is the midpoint of a concentration-inhibition curve. Usually logD stands for the decadic logarithm of the distribution of all forms, ionised or not, between an organic phase and buffer at a given pH.

For the compound `C#CCCOc1ccc2cc(C(=O)OC)c(=O)oc2c1`, the Ratio IC50 in data set [1] was found to be 3. Further, the IC50 in data set [2] came to 258 nM; in data set [3], 818 nM.
`C#CCCCCOc1ccc2oc(=O)c(NC(C)=O)cc2c1`: the Ratio IC50 in data set [1] is over 400. The compound also showed a logD in data set [4] of 2.4. Moreover, the results for the IC50 in data set [2] and in data set [3] were 24.7 nM and over 10000 nM, respectively.
For `C#CCCCCOc1ccc2cc(C(=O)c3ccc(OC)cc3)c(=O)oc2c1`, in that order: over 150, 3.5, 67.1 nM and over 10000 nM.
Turning to `CC(=O)Nc1cc2ccc(OCc3cccc(Cl)c3)cc2oc1=O`, the Ratio IC50 in data set [1] was determined as 5. Moreover, the IC50 came to 13.5 nM in data set [2] and 62.7 nM in data set [3].
For the compound `COC(=O)c1cc2cc(OCCc3ccc(Cl)cc3)ccc2oc1=O`, the Ratio IC50 in data set [1] is over 83. The IC50 was 120 nM in data set [2] and over 10000 nM in data set [3].
With `C#CCCCOc1ccc2oc(=O)c(C(=O)OC)cc2c1`, the Ratio IC50 in data set [1] is over 7. Moreover, the figures for the IC50 in data set [2] and in data set [3] were 1440 nM and over 10000 nM, respectively.
As to `COC(=O)c1cc2ccc(OCc3cccc(F)c3)cc2oc1=O`, the Ratio IC50 in data set [1] was found to be 130. This compound displayed a logD in data set [4] of 3.2. Further, the IC50 in data set [2] came out at 0.588 nM; in data set [3], 77.2 nM.
As to `COC(=O)c1cc2ccc(OC/C=C(\C)CCC=C(C)C)cc2oc1=O`, the Ratio IC50 in data set [1] is 130. In addition, the IC50 in data set [2] stood at 78.9 nM; in data set [3] it was 10000 nM.
Consider `C#CCCCCOc1ccc2cc(NC(C)=O)c(=O)oc2c1`, for which, in data set [1], the Ratio IC50 amounted to 2. Also, the IC50 in data set [2] is 41.7 nM; in data set [3], 66.8 nM.
Regarding `C#CCCCCOc1ccc2cc(C(=O)OC)c(=O)oc2c1`, the “inhibition (INH)” value in data set [5] is “Active”. The Ratio IC50 in data set [1] turned out to be 7. In data set [4], the logD turned out to be 2.5. The IC50 in data set [2] is 1.41 nM; in data set [3] it was 9.64 nM.
Consider `C#CCCCCOc1ccc2c(c1)NC(=O)CC2`, for which the Ratio IC50 in data set [1] is over 190. The log distribution coefficient (logD) in data set [4] turned out to be 1.6. The IC50 in data set [2] is 52.6 nM; in data set [3] it was over 10000 nM.
Consider `COC(=O)c1cc2cc(OC/C=C(\C)CCC=C(C)C)ccc2oc1=O`, for which, in data set [1], the Ratio IC50 is over 31. The IC50 in data set [2] was 325 nM; in data set [3], over 10000 nM.
Turning to `C#CCCCOc1ccc2cc(C(=O)OC)c(=O)oc2c1`, the Ratio IC50 in data set [1] worked out at 12. In addition, the IC50 was 82.4 nM in data set [2] and 953 nM in data set [3].
As for `C#CCOc1ccc2cc(C(=O)OC)c(=O)oc2c1`, the Ratio IC50 in data set [1] was 1. Further, the IC50 in data set [2] is 1790 nM; in data set [3] it was 1570 nM.
`C#CCCCOc1ccc2c(C)cc(=O)oc2c1`: the Ratio IC50 in data set [1] amounted to 30. The IC50 in data set [2] came out at 18.2 nM; in data set [3] it was 553 nM.
On to `C#CCCCOc1ccc2cc(NC(C)=O)c(=O)oc2c1`, for which the Ratio IC50 in data set [1] is 21. For the same compound, the figures for the IC50 in data set [2] and in data set [3] were 43.6 nM and 930 nM, respectively.
`C#CCCCCOc1ccc2oc(=O)c(C(=O)c3ccc(OC)cc3)cc2c1`: the IC50 in data set [2] and in data set [3] was over 10000 nM in each case.
On to `COC(=O)c1cc2ccc(OCCc3ccc(Cl)cc3)cc2oc1=O`, for which the Ratio IC50 in data set [1] was 53. This compound gave a logD in data set [4] of 3.9. The IC50 is 1.41 nM in data set [2] and 74.8 nM in data set [3].
Consider `C#CCCCCOc1ccc2cc(-c3ccc(OC)cc3)c(=O)oc2c1`, for which the “inhibition (INH)” value in data set [5] is “Active”. Moreover, the Ratio IC50 in data set [1] is over 3400. In addition, in data set [4], the logD was 4.3. Besides, the IC50 in data set [2] was 2.96 nM; in data set [3], over 10000 nM.
As to `C[C@H](NCc1ccc(OCc2cccc(F)c2)cc1)C(N)=O` [SAFINAMIDE], the “inhibition (INH)” value in data set [5] is “Active”.
Consider `C#CCCCOc1ccc2cc(C(=O)N3CCN(C(=O)OC(C)(C)C)CC3)c(=O)oc2c1`, for which the IC50 is 10000 nM in data set [2] and over 10000 nM in data set [3].
Take `C#CCCCOc1ccc2cc(C(=O)c3ccc(OC)cc3)c(=O)oc2c1`: in data set [1], the Ratio IC50 is over 19. Besides, the logD in data set [4] stood at 3.1. Also, the IC50 in data set [2] was 535 nM; in data set [3], over 10000 nM.
On to `C#CCNCCOc1ccc2ccc(=O)oc2c1`, for which the Ratio IC50 in data set [1] is 12. Also, the IC50 in data set [2] is 852 nM; in data set [3], 10000 nM.
Turning to `C#CCCCOc1ccc2cc(C(=O)Nc3ccc(F)cc3)c(=O)oc2c1`, the IC50 in data set [2] and in data set [3] was over 10000 nM in each case.
Regarding `C#CCCCOc1ccc2ccc(=O)oc2c1`, in data set [1], the Ratio IC50 was determined as 38. Besides, the IC50 is 91.8 nM in data set [2] and 3520 nM in data set [3].
Regarding `C#CCCCOc1ccc2cc(C(=O)O)c(=O)oc2c1`, the IC50 in data set [2] and in data set [3] was over 10000 nM in each case.
As to `C#CCNCCOc1ccc2cc(C(=O)OC)c(=O)oc2c1`, the Ratio IC50 in data set [1] stood at 7. Moreover, the logD in data set [4] was found to be 0.5. The IC50 was determined as 377 nM in data set [2] and 2680 nM in data set [3].
In the case of `C#CCCCCOc1ccc2ccc(=O)oc2c1`, the Ratio IC50 in data set [1] was 140. Besides, the IC50 in data set [2] worked out at 2.62 nM; in data set [3], 367 nM.
For `C#CCCCCOc1ccc2oc(=O)c(C(=O)OC)cc2c1`, in that order: over 81, 123 nM and over 10000 nM.
In the same order, the values of `COC(=O)c1cc2cc(OCc3cccc(Cl)c3)ccc2oc1=O` are over 320, 31.5 nM and over 10000 nM.
As for `C#CCCCOc1cccc2cc(C(=O)OC)c(=O)oc12`, the IC50 in data set [2] and in data set [3] was over 10000 nM throughout.
For `C#CCCCCOc1ccc2c(C)cc(=O)oc2c1`, the Ratio IC50 in data set [1] worked out at 78. Further, the IC50 came out at 0.77 nM in data set [2] and 59.9 nM in data set [3].
As to `CCCCCCOc1ccc2cc(C(=O)OC)c(=O)oc2c1`, the Ratio IC50 in data set [1] worked out at 75. In data set [4], the logD turned out to be 4.2. Moreover, the IC50 stood at 0.875 nM in data set [2] and 66.1 nM in data set [3].

Values taken from ChEMBL document CHEMBL3120072, “Alkynyl-coumarinyl ethers as MAO-B inhibitors” (Bioorg Med Chem, 2014).
